Laboratory results from ChEMBL document CHEMBL1157127, “Aplysinopsin analogs: Synthesis and anti-proliferative activity of substituted (Z)-5-(N-benzylindol-3-ylmethylene)imidazolidine-2,4-diones” (Bioorg Med Chem, 2010).

Tests used:
Assay type in all cases: functional, cell-based
[1] = system: A549; assay: Antiproliferative activity against human A549 cells after 24 hrs by trypan blue exclusion assay; details: A549, 24 h
How it was run: (§1)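 Cells from ATCC. MCF-7 and MDA-231 grown in DMEM with 10% FBS and 1% L-glutamine; A549 and H460 in RPMI 1640 with glutamine, glucose, HEPES, sodium pyruvate and 10% FBS; all at 37 °C, 5% CO2. Treated 24 h at 1, 5, 10, 20 and 40 µM, with DMSO vehicle control. Viability by trypan blue dye exclusion, mean ± SD of four wells.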

[2] = system: NCI-H460; assay: Antiproliferative activity against human H460 cells after 24 hrs by trypan blue exclusion assay; details: NCI-H460, 24 h; how it was run: as §1
[3] = system: MCF7; assay: Antiproliferative activity against human MCF7 cells after 24 hrs by trypan blue exclusion assay; details: MCF7, 24 h; how it was run: as §1
[4] = Antiproliferative activity against human MDA231 cells after 24 hrs by trypan blue exclusion assay; details: MDA-MB-231, 24 h; how it was run: as §1

| SMILES | IC50 [1] | IC50 [2] | IC50 [3] | IC50 [4] |
| --- | --- | --- | --- | --- |
| O=C1NC(=O)/C(=C/c2cn(Cc3ccc(F)cc3)c3ccccc23)N1 | 27.8 µM | 16.3 µM | 22.3 µM | 32.8 µM |
| Cc1ccc(Cn2cc(/C=C3\NC(=O)NC3=O)c3ccccc32)cc1 | 34.8 µM | 26.1 µM | 20.2 µM | 22.1 µM |
| O=C1NC(=O)/C(=C/c2cn(Cc3ccccc3)c3ccc(Cl)cc23)N1 | 29.7 µM | 26.9 µM | 9.2 µM | 18 µM |
| O=C1NC(=O)/C(=C/c2cn(Cc3ccccc3Br)c3ccccc23)N1 | 39.5 µM | 16.9 µM | 4.4 µM | 21.8 µM |
| Cc1ccc2c(c1)c(/C=C1\NC(=O)NC1=O)cn2Cc1ccccc1 | 27.7 µM | 14.6 µM | 5.2 µM | 20.1 µM |
| O=C1NC(=O)/C(=C/c2cn(Cc3ccccc3)c3ccc(Br)cc23)N1 | > 40 µM | > 40 µM | 7.6 µM | 12.4 µM |
| O=C1NC(=O)/C(=C/c2cn(Cc3ccc([N+](=O)[O-])cc3)c3ccccc23)N1 | > 40 µM | > 40 µM | 10.9 µM | 23.3 µM |
| N#Cc1ccc(Cn2cc(/C=C3\NC(=O)NC3=O)c3ccccc32)cc1 | > 40 µM | 19.1 µM | 14.1 µM | 17.6 µM |
| COC(=O)c1ccc(Cn2cc(/C=C3\NC(=O)NC3=O)c3ccccc32)cc1 | > 40 µM | 30.8 µM | 15.4 µM | 18.4 µM |
| COc1ccc(Cn2cc(/C=C3\NC(=O)NC3=O)c3cc(Br)ccc32)cc1 | 25.2 µM | 22.3 µM | 16.4 µM | 23.2 µM |
| O=C1NC(=O)/C(=C/c2cn(Cc3ccc(Cl)cc3)c3ccccc23)N1 | 25.4 µM | 25.4 µM | 21.4 µM | 25.3 µM |
| O=C1NC(=O)/C(=C/c2cn(Cc3ccccc3)c3ccccc23)N1 | > 40 µM | 14.2 µM | 27.3 µM | 15.7 µM |
| COc1ccc2c(c1)c(/C=C1\NC(=O)NC1=O)cn2Cc1ccccc1 | > 40 µM | 28.4 µM | 7.2 µM | 7 µM |
| O=c1[nH]cc(F)c(=O)[nH]1 [FLUOROURACIL] | 5.4 µM | 2.7 µM | 15.2 µM | 3.5 µM |
